One block for each molecule: values may come before it. Activity calls are given as the source filed them. The rule behind the calls is not given here.
Legend:
[1] = target: T1, von Hippel-Lindau disease tumor suppressor/Serine/threonine-protein kinase TBK1 (Homo sapiens, UniProt Q9UHD2+P40337); test: Induction of VHL-mediated TBK1 degradation in human Panc02.13 cells after 16 hrs by Western blot method relative to control; type: cell-based
Outline: (§1)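 Panc02.13 cells grown in RPMI-1640 with 15% FBS and 10 units/mL human recombinant insulin, exposed to compound for 16 h. For phospho-IRF3 read-out, TLR3 agonist Poly I:C added for the final 3 h. Cells lysed in RIPA buffer with protease/phosphatase inhibitors, lysates clarified at 16,000g, run on SDS-PAGE and immunoblotted for TBK1, pIRF3 and GAPDH.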
Target sequence in this assay (P40337 whole entry, looked up, one chain of several): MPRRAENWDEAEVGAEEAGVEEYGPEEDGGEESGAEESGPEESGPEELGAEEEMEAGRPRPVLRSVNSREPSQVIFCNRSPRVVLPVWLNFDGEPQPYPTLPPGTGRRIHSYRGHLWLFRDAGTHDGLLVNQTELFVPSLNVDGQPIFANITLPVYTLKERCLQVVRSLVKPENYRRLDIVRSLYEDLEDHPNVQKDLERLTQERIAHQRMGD

[2] = target: von Hippel-Lindau disease tumor suppressor/Inhibitor of nuclear factor kappa-B kinase subunit epsilon (Homo sapiens) (UniProt Q14164+P40337); test: Induction of VHL-mediated IKKepsilon degradation in human Panc02.13 cells up to 3 uM after 16 hrs by Western blot method; type: cell-based
von Hippel-Lindau disease tumor suppressor/Inhibitor of nuclear factor kappa-B kinase subunit epsilon (Homo sapiens), sequence (P40337 whole entry, looked up): as the sequence (P40337 whole entry, looked up, one chain of several) above
von Hippel-Lindau disease tumor suppressor/Inhibitor of nuclear factor kappa-B kinase subunit epsilon (Homo sapiens), sequence (Q14164 whole entry, looked up): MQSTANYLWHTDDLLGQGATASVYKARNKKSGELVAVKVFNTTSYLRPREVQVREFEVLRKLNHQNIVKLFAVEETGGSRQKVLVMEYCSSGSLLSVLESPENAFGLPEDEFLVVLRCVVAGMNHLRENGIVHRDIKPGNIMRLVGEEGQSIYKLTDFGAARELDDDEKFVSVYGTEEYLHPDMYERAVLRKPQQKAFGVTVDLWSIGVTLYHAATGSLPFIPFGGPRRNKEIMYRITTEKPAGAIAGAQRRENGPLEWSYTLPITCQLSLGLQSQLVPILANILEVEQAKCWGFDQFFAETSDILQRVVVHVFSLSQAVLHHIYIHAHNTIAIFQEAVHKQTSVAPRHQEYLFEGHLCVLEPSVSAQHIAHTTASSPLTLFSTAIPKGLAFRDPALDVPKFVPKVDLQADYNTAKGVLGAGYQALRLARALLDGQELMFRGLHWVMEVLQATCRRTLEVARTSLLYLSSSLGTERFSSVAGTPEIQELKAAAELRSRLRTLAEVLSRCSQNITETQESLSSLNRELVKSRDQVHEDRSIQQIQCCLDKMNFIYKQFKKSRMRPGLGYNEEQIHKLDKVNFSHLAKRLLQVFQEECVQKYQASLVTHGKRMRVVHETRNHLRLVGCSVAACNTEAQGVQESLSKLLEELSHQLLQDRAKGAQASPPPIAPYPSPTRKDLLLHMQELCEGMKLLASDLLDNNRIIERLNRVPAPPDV

[3] = target: T1, von Hippel-Lindau disease tumor suppressor/Serine/threonine-protein kinase TBK1; test: Induction of VHL-mediated TBK1 degradation in human H2110 cells harboring wild-type K-Ras at 100 to 300 nM after 16 hrs by Western blot method; type: cell-based
Target sequence in this assay (P40337 whole entry, looked up, one chain of several): as the sequence (P40337 whole entry, looked up, one chain of several) above

[4] = target: T1, von Hippel-Lindau disease tumor suppressor/Serine/threonine-protein kinase TBK1; test: Induction of VHL-mediated TBK1 degradation in human Panc02.13 cells at 100 nM after 16 hrs in presence of (2S,4R)-1-((S)-2-acetamido-3,3-dimethylbutanoyl)-4-hydroxy-N-(4-(4-methylthiazol-5-yl)benzyl)pyrrolidine-2-carboxamide by Western blot method; type: cell-based; outline: as §1
Target sequence in this assay (P40337 whole entry, looked up, one chain of several): as above

[5] = target: T1, von Hippel-Lindau disease tumor suppressor/Serine/threonine-protein kinase TBK1; test: Induction of VHL-mediated TBK1 degradation in human Panc02.13 cells after 16 hrs by Western blot method; type: cell-based
Outline: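 For phospho-IRF3 read-out, TLR3 agonist Poly I:C added for the final 3 h. Cells lysed in RIPA buffer with protease/phosphatase inhibitors, lysates clarified at 16,000g, run on SDS-PAGE and immunoblotted for TBK1, pIRF3 and GAPDH.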
Target sequence in this assay (P40337 whole entry, one chain of several): as the sequence (P40337 whole entry, looked up, one chain of several) above

[6] = target: T1, von Hippel-Lindau disease tumor suppressor/Serine/threonine-protein kinase TBK1; test: Induction of VHL-mediated TBK1 degradation in human HCC827 cells harboring wild-type K-Ras at 100 to 300 nM after 16 hrs by Western blot method; type: cell-based
Target sequence in this assay (P40337 whole entry, looked up, one chain of several): as above

[7] = target: T1, von Hippel-Lindau disease tumor suppressor/Serine/threonine-protein kinase TBK1; test: Induction of VHL-mediated TBK1 degradation in human A549 cells harboring K-Ras mutant at 100 nM after 16 hrs by Western blot method; type: cell-based
Target sequence in this assay (P40337 whole entry, looked up, one chain of several): as above

[8] = tested on: NCI-H1792; test: Antiproliferative activity against human NCI-H1792 cells harboring K-Ras mutant at 10 uM after 72 hrs by CellTiter-Glo assay; type: functional, cell-based
Outline: (§2)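 Lung cancer lines seeded at 5000 cells/well; after 24 h, compound added as 3-fold dilutions (10 μM top final concentration, 0.1% DMSO final). Incubated 72 h, then viability read by CellTiter-Glo luminescence.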

[9] = target: T1, von Hippel-Lindau disease tumor suppressor/Serine/threonine-protein kinase TBK1; test: Induction of VHL-mediated TBK1 degradation in human H23 cells harboring K-Ras mutant at 100 to 300 nM after 16 hrs by Western blot method; type: cell-based
Target sequence in this assay (P40337 whole entry, looked up, one chain of several): as above

[10] = target: T1, von Hippel-Lindau disease tumor suppressor/Serine/threonine-protein kinase TBK1; test: Induction of VHL-mediated TBK1 degradation in human H1792 cells harboring K-Ras mutant at 100 to 300 nM after 16 hrs by Western blot method; type: cell-based
[11] = tested on: A549; test: Antiproliferative activity against human A549 cells harboring K-Ras mutant at 10 uM after 72 hrs by CellTiter-Glo assay; type: functional, cell-based; outline: as §2
[12] = organism: Homo sapiens; test: Antiproliferative activity against human NCI-H2110 cells harboring wild-type K-Ras at 10 uM after 72 hrs by CellTiter-Glo assay; type: functional, cell-based; outline: as §2
[13] = target: T1, von Hippel-Lindau disease tumor suppressor/Serine/threonine-protein kinase TBK1; test: Induction of VHL-mediated TBK1 degradation in human Panc02.13 cells assessed as decrease in Poly(I:C)-induced in IRF3 phosphorylation at 100 nM preincubated for 16 hrs followed by Poly I:C addition measured after 3 hrs by Western blot method; type: cell-based; outline: as §1
[14] = target: T1, von Hippel-Lindau disease tumor suppressor/Serine/threonine-protein kinase TBK1; test: Induction of VHL-mediated TBK1 degradation in human Panc02.13 cells at 100 nM after 16 hrs by Western blot method; type: cell-based; outline: as §1
[15] = target: T1, von Hippel-Lindau disease tumor suppressor/Serine/threonine-protein kinase TBK1; test: Induction of VHL-mediated TBK1 degradation in human Panc02.13 cells at 100 nM after 16 hrs in presence of proteosome inhibitor carfilzomib by Western blot method; type: cell-based; outline: as §1
[16] = tested on: NCI-H23; test: Antiproliferative activity against human H23 cells harboring K-Ras mutant at 10 uM after 72 hrs by CellTiter-Glo assay; type: functional, cell-based; outline: as §2
[17] = tested on: HCC827; test: Antiproliferative activity against human HCC827 cells harboring wild-type K-Ras at 10 uM after 72 hrs by CellTiter-Glo assay; type: functional, cell-based; outline: as §2
[18] = target: von Hippel-Lindau disease tumor suppressor/Elongin-C/Elongin-B/HIF1A (Homo sapiens, UniProt P40337+Q15369+Q15370+Q16665); test: Inhibition of His-tagged VHL/elongin B/elongin C (unknown origin) interaction with HIF1alpha preincubated for 10 mins followed by fluorescin labelled HIF1alpha peptide addition measured after 2 hrs by fluorescence polarization assay; type: protein-complex assay
von Hippel-Lindau disease tumor suppressor/Elongin-C/Elongin-B/HIF1A, sequence (P40337 whole entry, looked up): as the sequence (P40337 whole entry, looked up, one chain of several) above
von Hippel-Lindau disease tumor suppressor/Elongin-C/Elongin-B/HIF1A, sequence (Q15369 whole entry, looked up): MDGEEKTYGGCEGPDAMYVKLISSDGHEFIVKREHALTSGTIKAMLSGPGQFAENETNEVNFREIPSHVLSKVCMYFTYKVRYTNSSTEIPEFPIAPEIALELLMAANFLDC
von Hippel-Lindau disease tumor suppressor/Elongin-C/Elongin-B/HIF1A, sequence (Q15370 whole entry, looked up): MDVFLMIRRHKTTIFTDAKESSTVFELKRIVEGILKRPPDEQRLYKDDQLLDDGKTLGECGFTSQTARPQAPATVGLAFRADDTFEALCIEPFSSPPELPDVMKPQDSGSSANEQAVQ
von Hippel-Lindau disease tumor suppressor/Elongin-C/Elongin-B/HIF1A, sequence (Q16665 whole entry, looked up): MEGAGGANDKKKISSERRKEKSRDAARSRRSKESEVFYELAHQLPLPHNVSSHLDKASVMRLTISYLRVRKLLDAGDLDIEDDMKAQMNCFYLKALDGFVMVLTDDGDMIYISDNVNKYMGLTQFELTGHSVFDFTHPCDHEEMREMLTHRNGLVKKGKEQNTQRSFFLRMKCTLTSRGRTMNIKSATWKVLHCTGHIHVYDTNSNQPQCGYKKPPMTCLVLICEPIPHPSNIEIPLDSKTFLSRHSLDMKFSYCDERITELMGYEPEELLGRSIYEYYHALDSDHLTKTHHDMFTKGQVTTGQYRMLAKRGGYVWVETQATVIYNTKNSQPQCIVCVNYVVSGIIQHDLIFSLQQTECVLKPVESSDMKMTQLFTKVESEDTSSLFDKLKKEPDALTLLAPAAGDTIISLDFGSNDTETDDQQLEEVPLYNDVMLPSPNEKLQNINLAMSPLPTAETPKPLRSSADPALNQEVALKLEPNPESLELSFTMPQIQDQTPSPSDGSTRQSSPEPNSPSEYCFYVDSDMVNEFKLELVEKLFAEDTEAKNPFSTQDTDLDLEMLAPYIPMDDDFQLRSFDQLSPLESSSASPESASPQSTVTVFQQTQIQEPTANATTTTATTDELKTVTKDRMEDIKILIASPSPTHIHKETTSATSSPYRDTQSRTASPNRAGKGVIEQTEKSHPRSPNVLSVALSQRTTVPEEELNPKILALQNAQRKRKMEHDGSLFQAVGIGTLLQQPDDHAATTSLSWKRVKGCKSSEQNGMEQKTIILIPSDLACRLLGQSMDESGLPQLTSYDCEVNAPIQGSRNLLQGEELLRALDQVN
Outline: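 VHL coexpressed and copurified with Elongin B and C (VCB). Compound preincubated 10 min with VHL in 50 mM Tris pH 7.5, 200 mM NaCl, 2 mM DTT, 1% DMSO. Polarization converted to percent binding against control wells; IC50 from four-parameter fit.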

[19] = target: T1, von Hippel-Lindau disease tumor suppressor/Serine/threonine-protein kinase TBK1; test: Induction of VHL-mediated TBK1 degradation in human Panc02.13 cells at 0.1 to 1 uM after 16 hrs by Western blot method; type: cell-based; outline: as §1
[20] = target: T2, Serine/threonine-protein kinase TBK1 (Homo sapiens) (UniProt Q9UHD2); test: Antagonist activity at TBK1 in human Panc02.13 cells assessed as decrease in Poly(I:C)-induced IRF3 phosphorylation preincubated for 16 hrs followed by Poly I:C addition measured after 3 hrs by Western blot method; type: cell-based; outline: as §1
T2 sequence (whole entry): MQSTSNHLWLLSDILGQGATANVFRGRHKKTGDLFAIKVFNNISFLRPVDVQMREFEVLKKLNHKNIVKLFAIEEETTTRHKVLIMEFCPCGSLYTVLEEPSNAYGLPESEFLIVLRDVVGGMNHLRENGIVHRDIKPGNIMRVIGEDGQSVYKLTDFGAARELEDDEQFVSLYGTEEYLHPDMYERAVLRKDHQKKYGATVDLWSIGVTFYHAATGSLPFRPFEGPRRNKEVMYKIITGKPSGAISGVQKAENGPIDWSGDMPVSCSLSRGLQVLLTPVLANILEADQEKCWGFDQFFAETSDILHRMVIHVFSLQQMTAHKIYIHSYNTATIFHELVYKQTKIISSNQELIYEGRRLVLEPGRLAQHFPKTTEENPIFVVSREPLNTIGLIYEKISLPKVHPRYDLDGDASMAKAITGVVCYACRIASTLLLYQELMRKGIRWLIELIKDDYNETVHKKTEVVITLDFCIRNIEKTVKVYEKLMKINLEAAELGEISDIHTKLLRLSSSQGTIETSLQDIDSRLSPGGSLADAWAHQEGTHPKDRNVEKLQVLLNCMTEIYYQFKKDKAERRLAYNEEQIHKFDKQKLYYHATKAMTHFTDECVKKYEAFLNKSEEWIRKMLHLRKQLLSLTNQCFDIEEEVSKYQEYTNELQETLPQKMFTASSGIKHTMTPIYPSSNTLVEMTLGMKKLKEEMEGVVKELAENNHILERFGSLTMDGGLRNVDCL

[21] = target: T3, Serine/threonine-protein kinase TBK1 (Homo sapiens, UniProt Q9UHD2); test: Binding affinity to human full length wild-type TBK1 expressed in mammalian expression system
T3 sequence (Q9UHD2 whole entry): T2 sequence (whole entry)

[22] = target: T1, von Hippel-Lindau disease tumor suppressor/Serine/threonine-protein kinase TBK1; test: Induction of VHL-mediated TBK1 degradation in human Panc02.13 cells at 1 uM after 16 hrs by Western blot method; type: cell-based
Outline: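 Panc02.13 cells grown in RPMI-1640 with 15% FBS and 10 units/mL human recombinant insulin; compound exposure 16 h, with TLR3 agonist Poly I:C added for the final 3 h. Cells lysed in RIPA buffer with protease and phosphatase inhibitors, lysates clarified at 16,000g for 10 min, resolved by SDS-PAGE and immunoblotted for TBK1, with GAPDH as loading control.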

Emax [1]: 96% | Activity [2]: inactive | Activity [3]: Active | Activity [4]: inactive | DC50 [5]: 9 to 12 nM | Activity [6]: Active | Activity [7]: Active | Activity [9]: Active | Activity [10]: Active | Activity [13]: Active | Activity [14]: Active | Activity [15]: inactive | IC50 [18]: 4.9 µM
Structure (SMILES): Cc1ncsc1-c1ccc(CNC(=O)[C@@H]2C[C@@H](O)CN2C(=O)[C@@H](NC(=O)COCCCOCCCCOCCCOc2ccc(Nc3ncc(Br)c(NCCCN(C)C(=O)C4CCC4)n3)cc2)C(C)(C)C)cc1
Activity [8]: inactive | Activity [11]: inactive | Activity [12]: inactive | Activity [16]: inactive | Activity [17]: inactive

Activity [19]: inactive | inhibition [20]: Active | Kd [21]: 5.9 nM | IC50 [18]: > 100 µM
Structure (SMILES): Cc1ncsc1-c1ccc(CNC(=O)[C@@H]2C[C@H](O)CN2C(=O)[C@@H](NC(=O)COCCCOCCCCOCCCOc2ccc(Nc3ncc(Br)c(NCCCN(C)C(=O)C4CCC4)n3)cc2)C(C)(C)C)cc1

DC50 [5]: > 1000 nM | Activity [22]: inactive | Kd [21]: 1.3 nM
Structure (SMILES): CCOc1ccc(Nc2ncc(Br)c(NCCCN(C)C(=O)C3CCC3)n2)cc1

— ChEMBL document CHEMBL4219031, “Identification and Characterization of Von Hippel-Lindau-Recruiting Proteolysis Targeting Chimeras (PROTACs) of TANK-Binding Kinase 1” (J Med Chem, 2018)
